Test results: ChEMBL document CHEMBL1143291, “Synthesis and structure-activity relationships of novel, substituted 5,6-dihydrodibenzo[a,g]quinolizinium P2X7 antagonists” (Bioorg Med Chem Lett, 2009)
pIC50: −log10 of the molar value. Activity calls are given as the source filed them. The calls are words filed in the database; no cut-off is given here.

Columns and labels:
P2X purinoceptor 7 = target: T1, P2X purinoceptor 7 (Homo sapiens, UniProt Q99572); experiment: Antagonist activity at human P2X7 receptor expressed in HEK293 cells assessed as inhibition of BzATP-induced fluorescent ethidium accumulation; assay type: functional, cell-based
T1 sequence (Q99572 whole entry): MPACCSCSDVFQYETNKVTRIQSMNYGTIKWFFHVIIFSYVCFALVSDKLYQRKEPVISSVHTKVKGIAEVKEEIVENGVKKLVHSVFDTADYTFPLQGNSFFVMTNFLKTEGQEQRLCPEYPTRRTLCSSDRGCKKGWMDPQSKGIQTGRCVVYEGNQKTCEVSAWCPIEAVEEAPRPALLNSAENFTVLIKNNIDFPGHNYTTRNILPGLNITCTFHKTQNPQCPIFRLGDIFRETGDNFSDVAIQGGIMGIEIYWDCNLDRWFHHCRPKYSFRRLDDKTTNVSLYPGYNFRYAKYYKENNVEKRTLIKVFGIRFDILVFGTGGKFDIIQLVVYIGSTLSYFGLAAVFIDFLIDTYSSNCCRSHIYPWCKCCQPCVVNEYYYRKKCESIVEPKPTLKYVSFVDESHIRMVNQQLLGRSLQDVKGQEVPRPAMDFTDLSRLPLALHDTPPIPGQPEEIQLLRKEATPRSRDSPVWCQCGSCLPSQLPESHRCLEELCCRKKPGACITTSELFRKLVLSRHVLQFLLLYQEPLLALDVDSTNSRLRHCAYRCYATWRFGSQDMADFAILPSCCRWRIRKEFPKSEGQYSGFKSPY
In short: (§1)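 Adherent HEK293 cells stably transfected with human P2X7 cDNA were preincubated 30 min with compound. They were then resuspended at 2.5 × 10^6 cells/ml in 20 mM HEPES pH 7.4 with 140 mM KCl, 5 mM glucose, 1 mM EDTA and 0.1 mM ethidium bromide. BzATP was added to 1 mM for 120 min at 37 °C. Ethidium uptake was read by fluorescence (ex 530/20, em 590/20 nm).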

THP-1 [1] = experiment: Inhibition of Bz-ATP-induced IL1-beta release in LPS/IFN-gamma-differentiated human THP1 cells at 1 uM by ELISA; assay type: functional
In short: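 THP-1 cells were differentiated for 3 h with 25 ng/ml LPS plus 10 ng/ml IFNγ. They were preincubated 30 min with 1 µM compound, then stimulated with 1 mM BzATP for 30 min. Supernatants were collected by centrifugation (1000 rpm, 5 min) and mature human IL-1β was measured by ELISA. Results are mean ± SD percent inhibition, n = 3.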

THP-1 [2] = experiment: Inhibition of Bz-ATP-induced IL1-beta release in LPS/IFN-gamma-differentiated human THP1 cells by ELISA; assay type: functional, cell-based
In short: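 Full concentration–response curves used THP-1 cells differentiated for 3 h with 25 ng/ml LPS and 10 ng/ml IFNγ. Cells were preincubated 30 min with compound, then stimulated 30 min with 1 mM BzATP. Mature IL-1β in the centrifuged supernatant was quantified by ELISA.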

[3] = target: T2, P2X purinoceptor 7 (Homo sapiens) (UniProt Q99572); experiment: Antagonist activity at human P2X7 receptor expressed in HEK293 cells assessed as inhibition of BzATP-induced fluorescent ethidium accumulation at 8 uM; assay type: functional, cell-based; in short: as §1
T2 sequence (whole entry): T1 sequence (Q99572 whole entry)

CCc1c2[n+](cc3c(OCc4cc(OC)c(OC)cc4[N+](=O)[O-])c(OC)ccc13)CCc1cc(OC)c(OC)cc1-2
pIC50 (P2X purinoceptor 7): 6.77 | inhibition at 1 µM (THP-1 [1]): 83% | pIC50 (THP-1 [2]): 6.76

CCc1c2[n+](cc3c(OCc4ccc(OCc5ccccc5)cc4)c(OC)ccc13)CCc1cc(OC)c(OC)cc1-2
pIC50 (P2X purinoceptor 7): 5.55 | Activity (THP-1 [1]): inactive

CCc1c2[n+](cc3c(OCc4ccccc4C)c(OC)ccc13)CCc1cc(OC)c(OC)cc1-2
pIC50 (P2X purinoceptor 7): 5.30 | Activity (THP-1 [1]): inactive

CCc1c2[n+](cc3c(OCc4cc(C)ccc4C)c(OC)ccc13)CCc1cc(OC)c(OC)cc1-2
pIC50 (P2X purinoceptor 7): 5.82 | inhibition at 1 µM (THP-1 [1]): 8%

COc1ccc2c(c[n+](C)c3c4cc5c(cc4ccc23)OCO5)c1OC
Activity (THP-1 [1]): inactive

CCc1c2[n+](cc3c(OCc4ccc(Br)cc4)c(OC)ccc13)CCc1cc(OC)c(OC)cc1-2
pIC50 (P2X purinoceptor 7): 5.59 | inhibition at 1 µM (THP-1 [1]): 5%

CCc1c2[n+](cc3c(OCc4cc([N+](=O)[O-])ccc4OC)c(OC)ccc13)CCc1cc(OC)c(OC)cc1-2
pIC50 (P2X purinoceptor 7): 6.38 | inhibition at 1 µM (THP-1 [1]): 42%

CC[C@@H]1c2ccc(OC)c(OC)c2CN2CCc3cc4c(cc3[C@H]12)OCO4 (racemic)
pIC50 (P2X purinoceptor 7): 6.25 | inhibition at 1 µM (THP-1 [1]): 34%

COc1ccc2cc3[n+](cc2c1OC)CCc1cc2c(cc1-3)OCO2
inhibition [3]: 7.03%

CCc1c2[n+](cc3c(OCc4cccc(Cl)c4)c(OC)ccc13)CCc1cc(OC)c(OC)cc1-2
pIC50 (P2X purinoceptor 7): 5.58 | inhibition at 1 µM (THP-1 [1]): 7%

CN([C@@H](Cc1ccc(OS(=O)(=O)c2cccc3cnccc23)cc1)C(=O)N1CCN(c2ccccc2)CC1)S(=O)(=O)c1cccc2cnccc12
pIC50 (P2X purinoceptor 7): 6.47 | inhibition at 1 µM (THP-1 [1]): 79% | pIC50 (THP-1 [2]): 7.09

CCc1c2[n+](cc3c(OCc4ccc(F)cc4C(F)(F)F)c(OC)ccc13)CCc1cc(OC)c(OC)cc1-2
pIC50 (P2X purinoceptor 7): 6.09 | inhibition at 1 µM (THP-1 [1]): 13%

COc1cc2c(cc1OC)-c1c(CC3CCCCC3)c3ccc(OC)c(OC)c3c[n+]1CC2
pIC50 (P2X purinoceptor 7): 5.95 | inhibition at 1 µM (THP-1 [1]): 17%

CCc1c2[n+](cc3c(OC)c(OC)ccc13)CCc1cc3c(cc1-2)OCO3
pIC50 (P2X purinoceptor 7): 6.46 | inhibition at 1 µM (THP-1 [1]): 73%

CCc1c2[n+](cc3c(OCc4cccc([N+](=O)[O-])c4C)c(OC)ccc13)CCc1cc(OC)c(OC)cc1-2
pIC50 (P2X purinoceptor 7): 5.27

COc1ccc2c(Cc3c(F)cccc3Cl)c3[n+](cc2c1OC)CCc1cc2c(cc1-3)OCO2
pIC50 (P2X purinoceptor 7): 6.40 | inhibition at 1 µM (THP-1 [1]): 50%

CCCc1c2[n+](cc3c(OC)c(OC)ccc13)CCc1cc(OC)c(OC)cc1-2
pIC50 (P2X purinoceptor 7): 6.30

CCc1c2[n+](cc3c(OCc4ccc(-c5ccccc5)cc4)c(OC)ccc13)CCc1cc(OC)c(OC)cc1-2
pIC50 (P2X purinoceptor 7): 5.49 | Activity (THP-1 [1]): inactive

CCc1c2[n+](cc3c(OCc4cc(C)ccc4[N+](=O)[O-])c(OC)ccc13)CCc1cc(OC)c(OC)cc1-2
pIC50 (P2X purinoceptor 7): 6.14 | inhibition at 1 µM (THP-1 [1]): 40%

C=CCc1c2[n+](cc3c(OC)c(OC)ccc13)CCc1cc3c(cc1-2)OCO3
pIC50 (P2X purinoceptor 7): 6.36 | inhibition at 1 µM (THP-1 [1]): 71%

CCCC(I)c1c2[n+](cc3c(OC)c(OC)ccc13)CCc1cc3c(cc1-2)OCO3 (centres undefined)
pIC50 (P2X purinoceptor 7): 6.38 | inhibition at 1 µM (THP-1 [1]): 54%

COc1cc2c(cc1OC)-c1cc3ccc(OC)c(OC)c3c[n+]1CC2
Activity [3]: inactive

COc1cc(Cc2c3[n+](cc4c(OC)c(OC)ccc24)CCc2cc4c(cc2-3)OCO4)cc(OC)c1
pIC50 (P2X purinoceptor 7): 6.59 | inhibition at 1 µM (THP-1 [1]): 39%

CCc1c2[n+](cc3c(OCc4ccccc4C(F)(F)F)c(OC)ccc13)CCc1cc(OC)c(OC)cc1-2
pIC50 (P2X purinoceptor 7): 5.59 | inhibition at 1 µM (THP-1 [1]): 13%

CCc1c2[n+](cc3c(OCc4ccc(Cl)nc4)c(OC)ccc13)CCc1cc(OC)c(OC)cc1-2
pIC50 (P2X purinoceptor 7): 5.36 | inhibition at 1 µM (THP-1 [1]): 33%

CCc1c2[n+](cc3c(OCc4ccc(C(C)(C)C)cc4)c(OC)ccc13)CCc1cc(OC)c(OC)cc1-2
pIC50 (P2X purinoceptor 7): 5.90 | inhibition at 1 µM (THP-1 [1]): 33%
